Source: article PMC10127574 (ACS chemical biology, 2015)
Like-named read-outs stand apart in the source and are kept apart here.

How the values were obtained:
extracellular IDE = target: T1, extracellular IDE (Homo sapiens, UniProt P14735); experiment: cell-based IDE activity assay
T1 sequence (P14735 1-1019): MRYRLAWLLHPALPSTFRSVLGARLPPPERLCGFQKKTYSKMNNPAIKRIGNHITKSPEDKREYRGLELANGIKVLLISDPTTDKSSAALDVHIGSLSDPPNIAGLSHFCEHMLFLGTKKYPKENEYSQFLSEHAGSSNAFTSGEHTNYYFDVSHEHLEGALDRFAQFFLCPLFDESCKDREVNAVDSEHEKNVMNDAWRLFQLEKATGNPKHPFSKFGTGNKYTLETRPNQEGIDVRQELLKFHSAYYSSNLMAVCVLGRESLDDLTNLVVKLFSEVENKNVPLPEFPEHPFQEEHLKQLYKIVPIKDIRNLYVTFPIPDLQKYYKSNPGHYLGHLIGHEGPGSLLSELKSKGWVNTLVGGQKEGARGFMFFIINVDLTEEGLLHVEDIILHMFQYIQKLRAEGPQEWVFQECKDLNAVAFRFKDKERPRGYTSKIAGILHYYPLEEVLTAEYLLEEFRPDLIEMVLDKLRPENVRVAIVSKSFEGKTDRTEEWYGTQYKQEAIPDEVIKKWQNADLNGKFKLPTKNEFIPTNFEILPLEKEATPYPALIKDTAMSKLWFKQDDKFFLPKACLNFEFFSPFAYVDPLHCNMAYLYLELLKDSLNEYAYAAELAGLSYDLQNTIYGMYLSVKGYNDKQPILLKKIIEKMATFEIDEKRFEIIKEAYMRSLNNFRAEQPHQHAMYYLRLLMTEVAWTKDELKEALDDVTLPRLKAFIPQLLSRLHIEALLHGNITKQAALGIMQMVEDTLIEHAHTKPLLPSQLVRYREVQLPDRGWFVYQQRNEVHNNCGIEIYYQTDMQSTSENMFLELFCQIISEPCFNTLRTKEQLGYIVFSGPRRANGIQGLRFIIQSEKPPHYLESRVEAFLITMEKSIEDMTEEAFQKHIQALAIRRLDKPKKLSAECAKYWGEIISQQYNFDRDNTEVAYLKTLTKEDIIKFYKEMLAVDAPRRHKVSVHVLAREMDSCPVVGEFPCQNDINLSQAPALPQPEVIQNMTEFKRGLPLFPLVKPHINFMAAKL
How it was run: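 Extracellular IDE secreted by HEK-293 cells, harvested mechanically rather than by trypsin, served as the endogenous enzyme source. Activity was read by fluorescence polarization with fluoresceinated, biotinylated Aß peptide (FAßB) in DTT-free solutions. The primary screen used a nominal compound concentration of 6 μM. Confirmed hits were retested in dose-response format to give apparent IC50.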

[1] = target: T2, cysteine-free form of IDE (CF-IDE) (Homo sapiens, UniProt P14735, C819S, form not given); experiment: IDE activity assay with FRET1 using cysteine-free IDE; type: biochemical; settings: read-out: ki CF-IDE
T2 sequence (P14735 42-1019 C819S): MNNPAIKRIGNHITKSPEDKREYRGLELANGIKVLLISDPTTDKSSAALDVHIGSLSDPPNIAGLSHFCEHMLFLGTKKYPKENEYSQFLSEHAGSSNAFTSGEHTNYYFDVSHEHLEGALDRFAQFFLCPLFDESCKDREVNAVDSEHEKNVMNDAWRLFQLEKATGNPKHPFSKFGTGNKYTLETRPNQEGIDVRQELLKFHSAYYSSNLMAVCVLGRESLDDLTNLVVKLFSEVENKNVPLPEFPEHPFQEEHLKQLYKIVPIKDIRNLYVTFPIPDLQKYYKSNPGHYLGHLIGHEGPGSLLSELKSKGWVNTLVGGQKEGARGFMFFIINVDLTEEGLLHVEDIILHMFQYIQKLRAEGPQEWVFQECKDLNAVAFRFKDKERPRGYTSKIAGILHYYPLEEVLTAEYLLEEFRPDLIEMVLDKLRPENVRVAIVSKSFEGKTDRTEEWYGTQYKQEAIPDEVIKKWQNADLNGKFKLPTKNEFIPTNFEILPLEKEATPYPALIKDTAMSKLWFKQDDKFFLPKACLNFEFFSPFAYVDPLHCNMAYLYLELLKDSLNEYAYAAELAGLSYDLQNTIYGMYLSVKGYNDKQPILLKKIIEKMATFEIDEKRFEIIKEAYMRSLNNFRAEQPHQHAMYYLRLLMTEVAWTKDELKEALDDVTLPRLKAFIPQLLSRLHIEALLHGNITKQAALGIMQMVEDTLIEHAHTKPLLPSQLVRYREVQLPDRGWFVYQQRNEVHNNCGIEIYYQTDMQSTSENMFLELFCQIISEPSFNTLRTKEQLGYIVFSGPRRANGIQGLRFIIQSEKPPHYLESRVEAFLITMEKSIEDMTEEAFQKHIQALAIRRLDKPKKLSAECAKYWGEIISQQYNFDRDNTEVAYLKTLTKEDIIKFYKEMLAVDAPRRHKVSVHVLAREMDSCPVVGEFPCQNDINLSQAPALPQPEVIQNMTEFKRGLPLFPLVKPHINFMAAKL

## O=c1c2cc(F)ccc2sn1-c1cc(S(=O)(=O)N2CCOCC2)ccc1N1CCOCC1 [Compound 8, 5-fluoro-2-(2-morpholin-4-yl-5-morpholin-4-ylsulfonylphenyl)-1,2-benzothiazol-3-one]
Extracellular IDE; read-out: IC50^app cell-based, Table 2
  IC50: 110 nM
Extracellular IDE; read-out: IC50^app in cells, FAßB, Table 3, n=4
  IC50: 110 ± 12 nM
[1]
  Ki: 8370 nM
